High-throughput results from PubChem BioAssay.
Statin myotox sup = suppressors of simvastatin-induced myotoxicity in C2C12 myotubes. hit rate 0.78% among 330,000. AID 602340. ATP luminescence, 48 h; scaled: DMSO 0, geranylgeraniol control 100. rescue of ATP level, % at 7.49 µM;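 active = mean ATP rescue above about 67%, or every replicate alone reaching that limit, limit read from the data, passing the limit was not always enough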;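 note: myotubes were challenged with 10 µM simvastatin during compound exposure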
Mot1-301 SUMO = SUMOylation pathway inhibition by Mot1-301 growth rescue; S. cerevisiae Mot1-301 growth rescue, ATP luminescence, 38.5C; percent above DMSO median, 100 means doubled; growth rescue, % at 18.8 µM; hit rate 1% among 320,000; AID 2716;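 active = every valid replicate shows activation above 250% relative to neutral control wells; inactive = the rest, any valid replicate at or below 250%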
Cneo AK release = causes C. neoformans cell lysis; AID 651654; lysis activity, % at 15 µM; hit rate 0.2% among 360,000; adenylate kinase release luminescence, 4 h; normalised: neutral wells 0, clomiphene wells 100;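 active = mean lysis activity across replicates of at least 80%, whatever share of replicates individually reach that level; inactive = mean lysis activity below 80%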
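Material – log-phase Cryptococcus neoformans yeast cells · Input – 5 × 10^6 yeast cells/mL · Medium – fresh YPD growth medium · Doses – single compound concentration per well · Timing – static 4 h at 37 °C with compound, 1 h detection · Detection – adenylate kinase release luminescence · Read-out – signal increase indicating cell lysis · Control set – Clomiphene as positive lysis control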
Efflux pump inh = inhibitors of Candida antifungal efflux pumps expressed in yeast; S. cerevisiae Candida pump triplex, Nile Red efflux; inhibition, % at 10 µM; hit rate 0.44% among 330,000;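 active = plate passing quality check with inhibition over a set limit, or well fluorescence over plate mean plus 4 SD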;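 note: Nile Red retained in pooled yeast measured as flow cytometry median fluorescence; higher means more Nile Red kept so more efflux inhibition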
Cmpd fluor yeast = flagged as fluorescent in efflux inhibitor counter-screen. S. cerevisiae AD/pABC3, compound fluorescence, flow cytometry. hit rate 4% among 1,700. shares compounds with Efflux pump inh. fluorescence ratio to DMSO, % at 10 µM. AID 588517;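 active = fluorescence ratio to DMSO above its plate's cutoff, the plate mean ratio plus 5 SD, cut at about 210% in these data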;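 note: unstained yeast with no Nile Red so the signal is compound autofluorescence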
CaMdr1 efflux inh = inhibitors of Candida albicans Mdr1 efflux pump | inhibition, % at 10 µM | AID 588518 | S. cerevisiae AD/CaMDR1, Nile Red efflux, flow cytometry | hit rate 1% among 1,700 | shares compounds with Efflux pump inh; in the data active = inhibition above about 26%;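 note: higher means more Nile Red retained so more efflux inhibition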
CaCdr2 efflux inh = inhibitors of Candida albicans Cdr2 efflux pump | shares compounds with Efflux pump inh | S. cerevisiae AD/CaCDR2, Nile Red retention, flow cytometry | Nile Red retention ratio vs DMSO, % at 10 µM | hit rate 4% among 1,700 | AID 588520; in the data active = Nile Red retention ratio vs DMSO above about 190%;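 note: higher ratio means more blocking of Cdr2 efflux of the dye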
Cdr1 pump inh = Candida Cdr1 efflux pump inhibition. hit rate 1% among 1,700. S. cerevisiae AD/CaCDR1, Nile Red efflux, flow cytometry. shares compounds with Efflux pump inh. inhibition, % at 10 µM;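 active = inhibition above the screen-wide mean plus twice its standard deviation, cut at about 32% in these data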
Hits are given with their value. This is a sample that favours compounds with a hit; in the whole collection about 1.8% have one here.

`CCC(Cc1ccccc1)NC(=O)c1ccc2nc(N3CCOCC3)sc2c1` (centres undefined) gave Statin myotox sup inactive, Mot1-301 SUMO inactive, Cneo AK release inactive, Efflux pump inh 2.1, Cmpd fluor yeast inactive, CaMdr1 efflux inh inactive, CaCdr2 efflux inh inactive and Cdr1 pump inh inactive.
For CCSc1nc2c(c(=O)[nH]1)C(c1ccncc1)C(C(=O)OC(C)C)=C(C)N2 (centres undefined) the results were Statin myotox sup inactive, Mot1-301 SUMO inactive, Cneo AK release inactive, Efflux pump inh 0.4, Cmpd fluor yeast inactive, CaMdr1 efflux inh inactive, CaCdr2 efflux inh inactive and Cdr1 pump inh inactive.
Screening CCn1ncc(/C=N\NC(=O)COc2cc(C)cc(C)c2)c1C returned Mot1-301 SUMO inactive, Cneo AK release inactive, Efflux pump inh 12.6, Cmpd fluor yeast inactive, CaMdr1 efflux inh inactive, CaCdr2 efflux inh inactive and Cdr1 pump inh inactive.
For Cc1ccc(CC(NC(=O)c2ccccc2)C(=O)NC(C)C(=O)O)cc1 (centres undefined) the results were Statin myotox sup inactive, Mot1-301 SUMO inactive, Cneo AK release inactive, Efflux pump inh 1.5, Cmpd fluor yeast inactive, CaMdr1 efflux inh inactive, CaCdr2 efflux inh inactive and Cdr1 pump inh inactive.
`O=C(CSc1ccccc1Cl)NC1CCCc2ccccc21` (centres undefined) gave Mot1-301 SUMO inactive and Efflux pump inh inactive.
Screening COCCN1C(=O)/C(=C/c2ccc(N3CCCC3)cc2C)SC1=S returned Mot1-301 SUMO inactive, Efflux pump inh 2.2, Cmpd fluor yeast 318.0, CaMdr1 efflux inh inactive, CaCdr2 efflux inh inactive and Cdr1 pump inh inactive.
For N/C(Cn1cncn1)=N\NC(=O)C(=O)Nc1ccc(Cl)cc1Cl the results were Mot1-301 SUMO inactive and Efflux pump inh inactive.
CCOC(=O)c1c(O)c2cccc3c2n(c1=O)CC3 was read as Mot1-301 SUMO inactive, Efflux pump inh inactive, Cmpd fluor yeast inactive, CaMdr1 efflux inh inactive, CaCdr2 efflux inh inactive and Cdr1 pump inh inactive.
Screening Cc1cc(C(=O)NC2CC(C)(C)Cc3c2cnn3-c2ccc(F)cc2)no1 (centres undefined) returned Statin myotox sup inactive, Mot1-301 SUMO inactive, Cneo AK release inactive, Efflux pump inh inactive, Cmpd fluor yeast inactive, CaMdr1 efflux inh inactive, CaCdr2 efflux inh inactive and Cdr1 pump inh inactive.
`COc1cc(OC)cc(C(=O)Nc2sc3c(c2C(N)=O)CCC3)c1` gave Statin myotox sup inactive, Mot1-301 SUMO inactive, Cneo AK release inactive, Efflux pump inh 1.4, Cmpd fluor yeast inactive, CaMdr1 efflux inh inactive, CaCdr2 efflux inh inactive and Cdr1 pump inh inactive.
CC(=O)Nc1cccc(-c2ccnc3c2CC(C)(C(=O)Nc2ccc(F)c(Cl)c2)O3)c1 (centres undefined) was read as Statin myotox sup inactive and Cneo AK release inactive.
Nc1cc(OCC(F)(F)F)cc(OCC(F)(F)F)c1 was read as Mot1-301 SUMO inactive and Efflux pump inh inactive.
COC(=O)c1ccc(CN2CCC(Oc3cccc(C(=O)N4CCCC4)c3)CC2)cc1 was read as Statin myotox sup inactive, Mot1-301 SUMO inactive, Cneo AK release inactive, Efflux pump inh 5.3, Cmpd fluor yeast inactive, CaMdr1 efflux inh inactive, CaCdr2 efflux inh inactive and Cdr1 pump inh inactive.
For COCC#Cc1cnc2c(c1)C(=O)N([C@@H](C)CO)C[C@H](C)[C@@H](CN(C)C(=O)Nc1ccccc1OC)O2 the results were Statin myotox sup inactive and Cneo AK release inactive.
`O=C(c1cccs1)N1CC=C(c2ccccc2)CC1` gave Statin myotox sup inactive, Mot1-301 SUMO inactive, Cneo AK release inactive and Efflux pump inh inactive.
`COC(=O)c1ccccc1NC(=O)C1COc2ccccc2O1` (centres undefined) gave Statin myotox sup inactive, Mot1-301 SUMO inactive, Cneo AK release inactive and Efflux pump inh inactive.
For CC(C)NC(=O)Nc1ccc2c(c1)C(=O)N([C@H](C)CO)C[C@@H](C)[C@@H](CN(C)Cc1ccncc1)OCCCC[C@H](C)O2 the results were Cneo AK release inactive.
CCN(Cc1ccccc1)C(c1ccncc1)c1nnnn1C(C)(C)C (centres undefined) was read as Statin myotox sup inactive, Mot1-301 SUMO inactive, Cneo AK release inactive, Efflux pump inh 0.4, Cmpd fluor yeast inactive, CaMdr1 efflux inh inactive, CaCdr2 efflux inh inactive and Cdr1 pump inh inactive.
Screening COc1ccccc1N1CCN(C(=O)c2ccccc2N(C)S(=O)(=O)c2ccc(C)cc2)CC1 returned Statin myotox sup inactive, Mot1-301 SUMO inactive, Cneo AK release inactive and Efflux pump inh inactive.
Screening N#C/C(=C/c1ccco1)c1nc2ccccc2s1 returned Mot1-301 SUMO inactive, Cneo AK release inactive, Efflux pump inh inactive, Cmpd fluor yeast inactive, CaMdr1 efflux inh inactive, CaCdr2 efflux inh inactive and Cdr1 pump inh inactive.
Screening O=c1c2cnn(-c3ccc(F)cc3)c2ncn1Cc1cccnc1 returned Statin myotox sup inactive, Mot1-301 SUMO inactive, Cneo AK release inactive and Efflux pump inh inactive.
Screening Nc1ncnc2c1nc(N1CCCCC1)n2[C@@H]1O[C@H](CO)[C@@H](O)[C@H]1O returned Statin myotox sup 101, Mot1-301 SUMO inactive, Cneo AK release inactive, Efflux pump inh 2.3, Cmpd fluor yeast inactive, CaMdr1 efflux inh inactive, CaCdr2 efflux inh inactive and Cdr1 pump inh inactive.
Screening OC(CN1C2=NCCN2c2ccccc21)c1ccccc1 (centres undefined) returned Statin myotox sup inactive, Mot1-301 SUMO inactive, Cneo AK release inactive and Efflux pump inh inactive.
Screening CS(=O)(=O)c1ccc2nc(NC(=O)c3ccc(NS(=O)(=O)c4ccc(F)c(F)c4)cc3)sc2c1 returned Statin myotox sup inactive, Mot1-301 SUMO inactive, Cneo AK release inactive and Efflux pump inh inactive.
CCC(C)n1cnc2c(c1=O)c1nc3ccccc3nc1n2Cc1ccc(OC)cc1 (centres undefined) was read as Statin myotox sup inactive, Mot1-301 SUMO inactive, Cneo AK release inactive, Efflux pump inh 69.5, Cmpd fluor yeast inactive, CaMdr1 efflux inh inactive, CaCdr2 efflux inh inactive and Cdr1 pump inh inactive.
For O=C(O)CCCC(=O)Nc1ccc(Br)cc1 the results were Statin myotox sup inactive, Mot1-301 SUMO inactive, Cneo AK release inactive and Efflux pump inh inactive.
`CN(C)CC/C=C1/c2ccccc2Sc2ccc(Cl)cc21` gave Statin myotox sup inactive, Mot1-301 SUMO inactive, Cneo AK release inactive, Efflux pump inh inactive, Cmpd fluor yeast inactive, CaMdr1 efflux inh inactive, CaCdr2 efflux inh inactive and Cdr1 pump inh inactive.
